In ChEMBL document CHEMBL2034956, “Bioactive diterpenes from Callicarpa longissima” (J Nat Prod, 2012):
In brackets after ≈: the same amount, converted by molar mass.

Key:
Format in all cases: functional, cell-based
[1] = Antiinflammatory activity in human neutrophils assessed as inhibition of FMLP/CB-induced superoxide-anion generation incubated for 5 mins prior to FMLP/CB-challenge measured after 10 mins by spectrophotometry; conditions: Neutrophil
Method in brief: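 Human neutrophils isolated by dextran sedimentation and Ficoll centrifugation. Superoxide anion measured as superoxide dismutase-inhibitable reduction of ferricytochrome c.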

PC-3 = experiment: Antiproliferative activity against human PC3 cells after 48 hrs by SRB assay; conditions: PC-3, 48 h
Method in brief: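 Cells seeded in RPMI 1640 with 5% fetal bovine serum at 37 °C, 5% CO2. After 24 h, two plates per line TCA-fixed as time-zero reference. Compound added, then 48 h further incubation at 37 °C. Cold TCA fixation, 0.4% w/v sulforhodamine B in 1% acetic acid for 10 min, acetic acid washes, dye solubilized in 10 mM Trizma base, absorbance 515 nm. IC50 is 50% absorbance reduction versus untreated cells.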

[2] = Antiinflammatory activity in human neutrophils assessed as inhibition of FMLP/CB-induced elastase release using Meo-Suc-Ala-Ala-Pro-Val-p-nitroanilide as substrate incubated for 5 mins prior to FMLP/CB-challenge by spectrophotometry; conditions: Neutrophil
Method in brief: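 Human neutrophils isolated by dextran sedimentation and Ficoll centrifugation before elastase release measurement.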

Structure (SMILES)	IC50 [1] [µg/mL]	IC50 (PC-3) [µg/mL]	IC50 [2] [µg/mL]
C=C1CC[C@H]2C(C)(C)C(=O)CC[C@]2(C)[C@H]1CC/C(C)=C/C(=O)O	9.31 (≈ 29.2 µM)	> 10	> 10
C=C1C[C@@H](O)[C@H]2C(C)(C)CCC[C@]2(C)[C@H]1CC/C(C)=C/C(=O)O	> 10		> 10
COc1ccc(-c2oc3cc(OC)c(OC)c(O)c3c(=O)c2OC)cc1	> 10		> 10
C=C(C)[C@@H]1CCC2=C[C@]3(C(C)C)CC[C@]2(OO3)[C@@]1(C)CCC(=O)O (relative stereo)	3.14 (≈ 9.39 µM)	> 10	4.66 (≈ 13.9 µM)
C=C(C)[C@@H]1CCC2=C[C@](O)(C(C)C)CC[C@@]23OC(=O)CC[C@@]13C (relative stereo)	> 10		> 10
CC(C)c1ccc2c(c1)CC[C@@H](C(C)(C)O)[C@]2(C)CCC(=O)O (relative stereo)	> 10		> 10
COc1ccc(-c2oc3cc(OC)c(OC)c(O)c3c(=O)c2OC)cc1OC [ARTEMETIN]	> 10		> 10
CC1=CC(=O)[C@H]2C(C)(C)CCC[C@]2(C)[C@H]1CC/C(C)=C/C(=O)O [CALLILONGISIN D]	5.09 (≈ 16 µM)	> 10	> 10
C[C@H]1[C@H](C)CC[C@]2(C(=O)O)CC[C@]3(C)C(=CC[C@@H]4[C@@]5(C)CC[C@H](O)C(C)(C)[C@@H]5CC[C@]43C)[C@H]12 [URSOLIC ACID]	2.79 (≈ 6.11 µM)	> 10	5.21 (≈ 11.4 µM)
